Results published in ChEMBL document CHEMBL1156920, “Structural analogues of schweinfurthin F: probing the steric, electronic, and hydrophobic properties of the D-ring substructure” (Bioorg Med Chem, 2010).

Experiments:
SF-295 = assay: Cytotoxicity against human SF295 cells after 44 hrs by MTT assay; assay type: functional, cell-based; settings: SF-295, 44 h
Outline: (§1)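 SF-295 cells cultured in RPMI 1640 and A549 cells in F-12, each with 10% FBS, penicillin–streptomycin, amphotericin B and L-glutamine, at 37 °C in 5% CO2. Cells were grown to 60% confluency, then treated for 44 h. Medium was replaced with medium containing 0.06 mg/mL MTT (phenol red-free RPMI for SF-295) for 4 h. Acid/Triton/isopropanol stop solution was added, plates incubated overnight at 37 °C, OD read at 540 and 650 nm, and EC50 calculated.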

A549 = assay: Cytotoxicity against human A549 cells after 44 hrs by MTT assay; assay type: functional, cell-based; settings: A549, 44 h; outline: as §1

Row | SMILES | EC50 (SF-295) | EC50 (A549)
1 | COc1cc(/C=C\c2cc(O)c(C/C=C(\C)CCC=C(C)C)c(O)c2)cc2c1O[C@]1(C)CC[C@@H](O)C(C)(C)[C@H]1C2 | > 10 µM | > 10 µM
2 | COc1cc(CCc2cc(O)c(CCC(C)C)c(O)c2)cc2c1O[C@]1(C)CC[C@@H](O)C(C)(C)[C@H]1C2 | 2.8 µM | > 10 µM
3 | COc1cc(CCc2cc(O)c(CC=C(C)C)c(O)c2)cc2c1O[C@]1(C)CC[C@@H](O)C(C)(C)[C@H]1C2 | 2.9 µM | > 10 µM
4 | COc1cc(/C=C/c2cc(O)c3ccoc3c2)cc2c1O[C@]1(C)CC[C@@H](O)C(C)(C)[C@H]1C2 | 4.8 µM | > 10 µM
5 | COc1cc(/C=C/c2cc(O)c3c(c2)OCC3)cc2c1O[C@]1(C)CC[C@@H](O)C(C)(C)[C@H]1C2 | 2.9 µM | > 10 µM
6 | C#CCc1c(O)cc(/C=C/c2cc3c(c(OC)c2)O[C@]2(C)CC[C@@H](O)C(C)(C)[C@H]2C3)cc1O | 1.3 µM | > 10 µM
7 | CCCc1c(O)cc(/C=C/c2cc3c(c(OC)c2)O[C@]2(C)CC[C@@H](O)C(C)(C)[C@H]2C3)cc1O | 0.9 µM | > 10 µM
8 | COc1cc(/C=C/c2cc(O)c(CCCO)c(O)c2)cc2c1O[C@]1(C)CC[C@@H](O)C(C)(C)[C@H]1C2 | 2.5 µM | > 10 µM
9 | C=CCc1c(O)cc(/C=C/c2cc3c(c(OC)c2)O[C@]2(C)CC[C@@H](O)C(C)(C)[C@H]2C3)cc1O | 1.7 µM | > 10 µM
